According to ChEMBL document CHEMBL1132280, “Discovery of potent and selective SH2 inhibitors of the tyrosine kinase ZAP-70” (J Med Chem, 1999):
pIC50: −log10 of the molar value. Square brackets hold non-standard residues; d marks the D form. Peptide text beside a SMILES is read from it. pY = N[C@@H](Cc1ccc(OP(=O)(O)O)cc1)C(=O)O

Key:
Set-up in all cases: species or system Escherichia coli
[1] = target: Tyrosine-protein kinase SYK (Homo sapiens, UniProt P43405); experiment: Binding affinity against Syk protein tyrosine kinase SH2 domain
[2] = target: Growth factor receptor-bound protein 2 (Homo sapiens, UniProt P62993); experiment: Binding affinity against Growth factor receptor bound protein 2
How it was run: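 Fluorescence polarization competition assay using human Grb2 SH2 (residues 55–152), expressed in E. coli BL21(DE3) and purified on phosphotyrosine-agarose. Compounds were serially diluted 1:2 across 1000–0.04 μM in 20 mM phosphate pH 7.4 with 100 mM NaCl, 10 mM DTT, 4% DMSO, 1 mM EDTA and 0.1% bovine γ-globulin. They were added to 1.25 µM protein premixed with 20 nM fluorescein-labelled peptide (ex 485/em 530 nm). IC50 was taken from percent tracer bound relative to vehicle, as the mean of ≥3 experiments.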

[3] = target: Proto-oncogene tyrosine-protein kinase Src (Homo sapiens, UniProt P12931); experiment: Binding affinity against Src SH2 domain
Sequence of Proto-oncogene tyrosine-protein kinase Src (P12931 2-536 limits assumed): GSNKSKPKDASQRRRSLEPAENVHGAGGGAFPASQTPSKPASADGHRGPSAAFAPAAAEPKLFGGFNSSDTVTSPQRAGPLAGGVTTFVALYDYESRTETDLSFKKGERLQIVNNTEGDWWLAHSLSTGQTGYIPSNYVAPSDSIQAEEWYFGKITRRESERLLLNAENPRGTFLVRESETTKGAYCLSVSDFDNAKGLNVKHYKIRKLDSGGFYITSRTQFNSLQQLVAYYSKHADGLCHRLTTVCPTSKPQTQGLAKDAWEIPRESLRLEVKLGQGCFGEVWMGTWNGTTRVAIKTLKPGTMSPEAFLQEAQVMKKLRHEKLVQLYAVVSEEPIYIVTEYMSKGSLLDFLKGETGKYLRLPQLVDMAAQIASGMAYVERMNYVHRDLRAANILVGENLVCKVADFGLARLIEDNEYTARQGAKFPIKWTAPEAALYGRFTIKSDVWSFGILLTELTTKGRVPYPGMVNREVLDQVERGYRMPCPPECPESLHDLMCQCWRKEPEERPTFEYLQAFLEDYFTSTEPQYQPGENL

[4] = target: T1, Tyrosine-protein kinase ZAP-70 (Homo sapiens, UniProt P43403); experiment: Binding affinity against SH2 domain of Zeta-chain (TCR) associated protein kinase 70 kDa
T1 sequence (P43403 whole entry): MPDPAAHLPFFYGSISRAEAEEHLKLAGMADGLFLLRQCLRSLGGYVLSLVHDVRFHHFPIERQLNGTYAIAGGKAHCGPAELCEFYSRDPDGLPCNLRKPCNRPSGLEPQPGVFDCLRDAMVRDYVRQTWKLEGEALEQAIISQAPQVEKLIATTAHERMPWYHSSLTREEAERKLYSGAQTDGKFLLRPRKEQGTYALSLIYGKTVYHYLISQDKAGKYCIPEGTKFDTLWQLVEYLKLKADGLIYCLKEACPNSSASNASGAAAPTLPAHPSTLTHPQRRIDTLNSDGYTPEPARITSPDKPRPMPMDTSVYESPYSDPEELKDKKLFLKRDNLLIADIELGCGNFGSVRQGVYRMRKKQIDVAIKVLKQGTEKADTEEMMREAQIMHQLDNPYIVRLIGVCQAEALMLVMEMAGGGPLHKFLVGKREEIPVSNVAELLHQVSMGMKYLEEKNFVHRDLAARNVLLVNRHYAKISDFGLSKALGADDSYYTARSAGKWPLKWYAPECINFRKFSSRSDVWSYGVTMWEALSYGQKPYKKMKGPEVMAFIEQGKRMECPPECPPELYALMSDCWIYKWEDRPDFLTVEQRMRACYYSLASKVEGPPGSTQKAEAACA

SMILES | pIC50 [1] | pIC50 [2] | pIC50 [3] | pIC50 [4]
O=C(Cc1ccccc1)N[C@@H](Cc1ccc(OP(=O)(O)O)cc1)C(=O)N[C@@H](CO)c1nc(Cc2ccc(Cl)c(Cl)c2)no1 | < 3.30 | 3.58 | 4.46 | 
CC(=O)N[C@@H](Cc1ccc(OP(=O)(O)O)cc1)C(=O)N[C@@H](C)c1nc(Cc2ccc3ccccc3c2)no1 | < 3.30 | < 3.30 | 4.19 | 
CC(=O)N[C@@H](Cc1ccc(OP(=O)(O)O)cc1)C(=O)N[C@@H](CCC(N)=O)c1nc(Cc2ccc(Cl)c(Cl)c2)no1 | < 3.30 | 3.36 | 3.69 | 
CC(=O)N[C@@H](Cc1ccc(OP(=O)(O)O)cc1)C(=O)N[C@@H](CCc1ccccc1)c1nc(Cc2ccc(Cl)c(Cl)c2)no1 | 3.60 | 3.47 | 4.22 | 
CC[C@H](C)[C@H](NC(=O)[C@H](CCC(=O)O)NC(=O)[C@H](CCC(=O)O)NC(=O)[C@H](Cc1ccc(OP(=O)(O)O)cc1)NC(C)=O)C(N)=O | 3.77 |  | 5.22 | 3.28
CC(=O)N[C@@H](Cc1ccc(OP(=O)(O)O)cc1)C(=O)N[C@@H](CCC(N)=O)c1nc(Cc2ccccc2)no1 | < 3.30 | 3.34 | 4.14 | < 3.30
CC(=O)N[C@@H](Cc1ccc(OP(=O)(O)O)cc1)C(=O)N[C@@H](CO)c1nc(Cc2ccc(Cl)c(Cl)c2)no1 | < 3.30 | < 3.30 | 4.12 | 
CC(=O)N[C@@H](Cc1ccc(OP(=O)(O)O)cc1)C(=O)N[C@@H](CCC(N)=O)c1nc(CCc2ccccc2)no1 | < 3.30 |  | 3.81 | < 3.30
CC(=O)N[C@@H](Cc1ccc(OP(=O)(O)O)cc1)C(=O)N[C@@H](CCC(N)=O)c1nc(Cc2ccc(Cl)cc2Cl)no1 | < 3.30 |  | < 3.30 | 3.74
CC(=O)N[C@@H](Cc1ccc(OP(=O)(O)O)cc1)C(=O)N[C@@H](CO)c1nc(Cc2ccc3ccccc3c2)no1 | < 3.30 | 3.32 | 4.00 | 
CC(=O)N[C@@H](Cc1ccc(OP(=O)(O)O)cc1)C(=O)N[C@@H](CC(N)=O)C(=O)N[C@@H](CCC(=O)O)C(=O)N[C@@H](CC(C)C)C(N)=O (Ac-[pY]NEL-NH2) | 3.38 |  | 3.63 | 3.37
CC(=O)N[C@@H](Cc1ccc(OP(=O)(O)O)cc1)C(=O)N[C@@H](CC(=O)O)C(=O)N[C@H](C(=O)N[C@@H](CC(C)C)C(N)=O)C(C)C (Ac-[pY]DVL-NH2) | 3.41 |  | 3.58 | 3.48
CC(=O)N[C@@H](Cc1ccc(OP(=O)(O)O)cc1)C(=O)N[C@@H](C)c1nc(Cc2ccc(Cl)c(Cl)c2)no1 | < 3.30 | < 3.30 | 4.14 | 
CC(=O)N[C@@H](Cc1ccc(OP(=O)(O)O)cc1)C(=O)N[C@@H](CCc1ccccc1)c1nc(Cc2ccc3ccccc3c2)no1 | 3.54 | < 3.30 | 4.11 | 
CC(=O)N[C@@H](Cc1ccc(OP(=O)(O)O)cc1)C(=O)N[C@@H](C)c1nc(Cc2cccc(Cl)c2)no1 | < 3.30 |  | 4.17 | 
O=C(Cc1ccccc1)N[C@@H](Cc1ccc(OP(=O)(O)O)cc1)C(=O)N[C@@H](CO)c1nc(Cc2ccc3ccccc3c2)no1 | < 3.30 | 3.43 | 4.17 | 
C[C@H](NC(=O)[C@H](Cc1ccc(OP(=O)(O)O)cc1)NC(=O)Cc1c[nH]c2ccccc12)c1nc(Cc2ccc(C(F)(F)F)cc2)no1 | 3.36 |  | 4.21 | 
CC(=O)N[C@@H](Cc1ccc(OP(=O)(O)O)cc1)C(=O)N[C@@H](CCC(N)=O)c1nc(Cc2ccc3ccccc3c2)no1 | < 3.30 | 3.49 | 3.56 | 

Further lines, results first:

pIC50 [1] | pIC50 [2] | pIC50 [3] | pIC50 [4] | SMILES
< 3.30 | < 3.30 | 3.55 |  | CC(=O)N[C@@H](Cc1ccc(OP(=O)(O)O)cc1)C(=O)N[C@@H](CO)c1nc(Cc2ccc(C(F)(F)F)cc2)no1
< 3.30 | < 3.30 | 3.68 |  | CC(=O)N[C@@H](Cc1ccc(OP(=O)(O)O)cc1)C(=O)N[C@@H](C)c1nc(Cc2ccc(C(F)(F)F)cc2)no1
< 3.30 |  | < 3.30 | 3.89 | CC(=O)N[C@@H](Cc1ccc(OP(=O)(O)O)cc1)C(=O)NCc1nc(Cc2ccc(C(F)(F)F)cc2)no1
< 3.30 |  | < 3.30 | < 3.30 | CC(=O)N[C@@H](Cc1ccc(OP(=O)(O)O)cc1)C(=O)NCCc1nc(Cc2ccc(C(F)(F)F)cc2)no1
< 3.30 |  | 3.31 | 3.64 | CC(=O)N[C@@H](Cc1ccc(OP(=O)(O)O)cc1)C(=O)NC(C)(C)c1nc(Cc2ccc(C(F)(F)F)cc2)no1
3.49 | < 3.30 | 4.02 |  | CC(=O)N[C@@H](Cc1ccc(OP(=O)(O)O)cc1)C(=O)N[C@@H](CCc1ccccc1)c1nc(Cc2ccc(C(F)(F)F)cc2)no1
3.50 | < 3.30 | 3.79 |  | O=C(Cc1ccccc1)N[C@@H](Cc1ccc(OP(=O)(O)O)cc1)C(=O)N[C@@H](CO)c1nc(Cc2ccc(C(F)(F)F)cc2)no1
< 3.30 |  | 3.94 |  | CC(=O)N[C@@H](Cc1ccc(OP(=O)(O)O)cc1)C(=O)N[C@@H](C)c1nc(Cc2cccc(C(F)(F)F)c2)no1
< 3.30 |  | 3.53 |  | CC(=O)N[C@@H](Cc1ccc(OP(=O)(O)O)cc1)C(=O)N[C@@H](CCC(N)=O)c1nc(Cc2ccc(C)cc2)no1
3.33 |  | 4.74 |  | CC(=O)N[C@@H](Cc1ccc(OP(=O)(O)O)cc1)C(=O)N[C@@H](C)c1nc(Cc2ccc(I)cc2)no1
< 3.30 |  | 3.83 |  | CC(=O)N[C@@H](Cc1ccc(OP(=O)(O)O)cc1)C(=O)N[C@@H](CO)c1nc(Cc2ccc(Cl)cc2)no1
< 3.30 |  | 3.70 |  | CC(=O)N[C@@H](Cc1ccc(OP(=O)(O)O)cc1)C(=O)N[C@@H](C)c1nc(Cc2ccc(F)cc2)no1
< 3.30 |  | 4.51 |  | CC(=O)N[C@@H](Cc1ccc(OP(=O)(O)O)cc1)C(=O)N[C@@H](C)c1nc(Cc2ccc(Br)cc2)no1
< 3.30 |  | 3.69 |  | CC(=O)N[C@@H](Cc1ccc(OP(=O)(O)O)cc1)C(=O)N[C@@H](CCC(N)=O)c1nc(Cc2ccc(Cl)cc2)no1
